From ChEMBL document CHEMBL3286367, “Synthesis of new class of spirocarbocycle derivatives by multicomponent domino reaction and their evaluation for antimicrobial, anticancer activity and molecular docking studies” (2014)
Values after ≈ are worked out from the molar mass of the structure shown. Active and inactive are the calls of the source. The rule behind the calls is not given here.

How the values were obtained:
[1] = test system: Staphylococcus epidermidis; experiment: Antimicrobial activity against Staphylococcus epidermidis MTCC 3615 assessed as zone of inhibition at 1 mg/disc after 24 hrs incubation by disc diffusion assay; assay type: functional
Method in brief: (§1)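 Inocula grown in Mueller Hinton broth for 24 h at 37 °C and swabbed onto Mueller Hinton agar. Discs carried 1 mg compound each and stood 30 min at room temperature before 24 h incubation at 37 °C. Solvent as negative control. Inhibition zones recorded in mm; experiment done twice.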

Staphylococcus aureus [2] = experiment: Antimicrobial activity against Staphylococcus aureus MTCC 96 assessed as zone of inhibition at 1 mg/disc after 24 hrs incubation by disc diffusion assay; assay type: functional; method in brief: as §1
Staphylococcus aureus [3] = experiment: Antimicrobial activity against methicillin-resistant Staphylococcus aureus assessed as zone of inhibition at 1 mg/disc after 24 hrs incubation by disc diffusion assay; assay type: functional
Method in brief: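 Inoculum grown in Mueller Hinton broth 24 h at 37°C, swabbed onto Mueller Hinton agar and dried 10 min. Discs loaded at 1 mg/disc, then 30 min at room temperature for diffusion. Plates incubated 24 h at 37°C. Solvent negative control; streptomycin positive control. Zone of inhibition read in mm; experiment done twice.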

Micrococcus luteus [4] = experiment: Antimicrobial activity against Micrococcus luteus MTCC 106 assessed as zone of inhibition at 1 mg/disc after 24 hrs incubation by disc diffusion assay; assay type: functional; method in brief: as §1
Klebsiella aerogenes [5] = experiment: Antimicrobial activity against Enterobacter aerogenes MTCC 111 assessed as zone of inhibition at 1 mg/disc after 24 hrs incubation by disc diffusion assay; assay type: functional; method in brief: as §1
Salmonella typhimurium [6] = experiment: Antimicrobial activity against Salmonella typhimurium MTCC 1251 assessed as zone of inhibition at 1 mg/disc after 24 hrs incubation by disc diffusion assay; assay type: functional, Salmonella enterica subsp. enterica serovar Typhimurium; settings: for inhibition: Salmonella enterica subsp. enterica serovar Typhimurium; method in brief: as §1
Klebsiella pneumoniae [7] = experiment: Antimicrobial activity against Klebsiella pneumonia MTCC 109 assessed as zone of inhibition at 1 mg/disc after 24 hrs incubation by disc diffusion assay; assay type: functional; method in brief: as §1
Proteus vulgaris [8] = experiment: Antimicrobial activity against Proteus vulgaris MTCC 1771 assessed as zone of inhibition at 1 mg/disc after 24 hrs incubation by disc diffusion assay; assay type: functional; method in brief: as §1
Shigella flexneri [9] = experiment: Antimicrobial activity against Shigella flexneri MTCC 1457 assessed as zone of inhibition at 1 mg/disc after 24 hrs incubation by disc diffusion assay; assay type: functional; method in brief: as §1
Candida albicans = experiment: Antifungal activity against Candida albicans MTCC 227 assessed as zone of inhibition at 1 mg/disc after 48 hrs incubation by disc diffusion assay; assay type: functional
Method in brief: (§2)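 Disc diffusion on Mueller Hinton agar with swabbed cultures, 1 mg compound per disc. Discs stood 30 min at room temperature for diffusion, then plates incubated 48 h at 28 °C. Solvent as negative control. Yeast pre-grown in Sabouraud dextrose broth at 28 °C for 48-72 h; filamentous fungal spores came from SDA slants grown 10 days at 28 °C. Zone diameters in mm; run twice.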

Malassezia pachydermatis = experiment: Antifungal activity against Malassezia pachydermatis assessed as zone of inhibition at 1 mg/disc after 48 hrs incubation by disc diffusion assay; assay type: functional; method in brief: as §2
Staphylococcus aureus [10] = experiment: Antimicrobial activity against Staphylococcus aureus MTCC 96 assessed as absence of visible growth after 48 to 72 hrs; assay type: functional
Staphylococcus aureus [11] = experiment: Antimicrobial activity against methicillin-resistant Staphylococcus aureus assessed as absence of visible growth after 48 to 72 hrs; assay type: functional
Method in brief: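 Broth two-fold serial dilution in 96-well plates, 1000 to 7.81 µg/mL, compound dissolved in DMSO (2%). Inoculum grown in Mueller Hinton broth 24 h at 37°C. Streptomycin positive control. 5 µl of tested broth plated on MHA; MIC is the lowest concentration inhibiting visible growth on agar.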

Micrococcus luteus [12] = experiment: Antimicrobial activity against Micrococcus luteus MTCC 106 assessed as absence of visible growth after 48 to 72 hrs; assay type: functional
Klebsiella aerogenes [13] = experiment: Antimicrobial activity against Enterobacter aerogenes MTCC 111 assessed as absence of visible growth after 48 to 72 hrs; assay type: functional
Salmonella typhimurium [14] = experiment: Antimicrobial activity against Salmonella typhimurium MTCC 1251 assessed as absence of visible growth after 48 to 72 hrs; assay type: functional, Salmonella enterica subsp. enterica serovar Typhimurium; settings: Salmonella enterica
Proteus vulgaris [15] = experiment: Antimicrobial activity against Proteus vulgaris MTCC 1771 assessed as absence of visible growth after 48 to 72 hrs; assay type: functional
Shigella flexneri [16] = experiment: Antimicrobial activity against Shigella flexneri MTCC 1457 assessed as absence of visible growth after 24 hrs
Klebsiella pneumoniae [17] = experiment: Antimicrobial activity against Klebsiella pneumonia MTCC 109 assessed as absence of visible growth after 24 hrs
[18] = test system: Staphylococcus epidermidis; experiment: Antimicrobial activity against Staphylococcus epidermidis MTCC 3615 assessed as absence of visible growth after 24 hrs

| SMILES | inhibition zone (IZ) [1] [mm] | inhibition zone (IZ) (Staphylococcus aureus [2]) [mm] | inhibition zone (IZ) (Staphylococcus aureus [3]) [mm] | inhibition zone (IZ) (Micrococcus luteus [4]) [mm] | inhibition zone (IZ) (Klebsiella aerogenes [5]) [mm] | inhibition zone (IZ) (Salmonella typhimurium [6]) [mm] | inhibition zone (IZ) (Klebsiella pneumoniae [7]) [mm] | inhibition zone (IZ) (Proteus vulgaris [8]) [mm] | inhibition zone (IZ) (Shigella flexneri [9]) [mm] | inhibition zone (IZ) (Candida albicans) [mm] | inhibition zone (IZ) (Malassezia pachydermatis) [mm] | MIC (Staphylococcus aureus [10]) [µg/mL] | MIC (Staphylococcus aureus [11]) [µg/mL] | MIC (Micrococcus luteus [12]) [µg/mL] | MIC (Klebsiella aerogenes [13]) [µg/mL] | MIC (Salmonella typhimurium [14]) [µg/mL] | inhibition (Proteus vulgaris [8]) | inhibition (Shigella flexneri [9]) | inhibition (Candida albicans) | inhibition (Malassezia pachydermatis) | also measured |
| --- | --- | --- | --- | --- | --- | --- | --- | --- | --- | --- | --- | --- | --- | --- | --- | --- | --- | --- | --- | --- | --- |
| Cc1ccc([C@H]2[C@@H]3CCCC=C3C(C#N)=C(N)[C@]23C(=O)Nc2ccccc23)cc1 | 12 | 11 | 9 | 8 | 13 | 9 | 10 | 12 | 9 | 8 | 10 | 250 (≈ 655 µM) | 1000 (≈ 2620 µM) | 1000 (≈ 2620 µM) | 250 (≈ 655 µM) | 1000 (≈ 2620 µM) | – | – | – | – | MIC (Proteus vulgaris [15]): 250 µg/mL (≈ 655 µM); MIC (Shigella flexneri [16]): 1000 µg/mL (≈ 2620 µM); MIC (Klebsiella pneumoniae [17]): 500 µg/mL (≈ 1310 µM); MIC [18]: 250 µg/mL (≈ 655 µM) |
| Cc1ccc([C@H]2[C@@H]3CCCCC=C3C(C#N)=C(N)[C@]23C(=O)Nc2ccccc23)cc1 | 14 | 13 | 15 | 13 | 12 | 16 | 12 | 12 | 11 | 9 | 8 | 250 (≈ 632 µM) | 250 (≈ 632 µM) | 250 (≈ 632 µM) | 250 (≈ 632 µM) | 125 (≈ 316 µM) | – | – | – | – | MIC (Proteus vulgaris [15]): 250 µg/mL (≈ 632 µM); MIC (Shigella flexneri [16]): 250 µg/mL (≈ 632 µM); MIC (Klebsiella pneumoniae [17]): 250 µg/mL (≈ 632 µM); MIC [18]: 250 µg/mL (≈ 632 µM) |
| COc1ccc([C@H]2[C@@H]3CCCC=C3C(C#N)=C(N)[C@]23C(=O)Nc2ccccc23)cc1 | 9 | 10 | 11 | 8 | 10 | 8 | 9 | – | 8 | 10 | 13 | – | – | – | – | – | inactive | – | – | – | – |
| N#CC1=C(N)[C@]2(C(=O)Nc3ccccc32)[C@@H](c2ccoc2)[C@@H]2CCCC=C12 | – | – | 10 | 8 | – | – | – | – | – | – | – | – | – | – | – | – | inactive | inactive | inactive | inactive | inhibition [1]: inactive; inhibition (Staphylococcus aureus [2]): inactive; inhibition (Klebsiella aerogenes [5]): inactive; inhibition (Salmonella typhimurium [6]): inactive; inhibition (Klebsiella pneumoniae [7]): inactive |
| N#CC1=C(N)[C@]2(C(=O)Nc3ccccc32)[C@@H](c2ccccn2)[C@@H]2CCCC=C12 | 9 | – | – | – | 8 | 11 | – | 10 | – | 12 | 11 | – | – | – | – | – | – | inactive | – | – | inhibition (Staphylococcus aureus [2]): inactive; inhibition (Staphylococcus aureus [3]): inactive; inhibition (Micrococcus luteus [4]): inactive; inhibition (Klebsiella pneumoniae [7]): inactive |
| N#CC1=C(N)[C@]2(C(=O)Nc3ccccc32)[C@@H](c2ccccc2F)[C@@H]2CCCC=C12 (mixture of isomers) | 13 | 17 | 12 | 10 | 14 | 11 | 10 | 8 | 9 | 10 | – | 125 | 250 | 250 | 250 | 250 | – | – | – | inactive | MIC (Proteus vulgaris [15]): 1000 µg/mL; MIC (Shigella flexneri [16]): 1000 µg/mL; MIC (Klebsiella pneumoniae [17]): 500 µg/mL; MIC [18]: 250 µg/mL |
| CC(=O)N1CCN(c2ccc(OCC3COC(Cn4ccnc4)(c4ccc(Cl)cc4Cl)O3)cc2)CC1 (racemic) [KETOCONAZOLE] | – | – | – | – | – | – | – | – | – | 28 | 26 | – | – | – | – | – | – | – | – | – | – |
| COc1ccc([C@H]2[C@@H]3CCCC=C3C(C#N)=C(N)C23C(=O)c2ccccc2C3=O)cc1 (relative stereo) | 12 | 11 | – | 11 | 10 | – | 10 | – | – | – | 10 | – | – | – | – | – | inactive | inactive | inactive | – | inhibition (Staphylococcus aureus [3]): inactive; inhibition (Salmonella typhimurium [6]): inactive |
| COc1ccc([C@H]2[C@@H]3CCC=C3C(C#N)=C(N)C23C(=O)c2ccccc2C3=O)cc1 (relative stereo) | – | – | 10 | 8 | – | – | 11 | – | – | – | – | – | – | – | – | – | inactive | inactive | inactive | inactive | inhibition [1]: inactive; inhibition (Staphylococcus aureus [2]): inactive; inhibition (Klebsiella aerogenes [5]): inactive; inhibition (Salmonella typhimurium [6]): inactive |
| N#CC1=C(N)C2(C(=O)c3ccccc3C2=O)[C@@H](c2ccccc2F)[C@@H]2CCCC=C12 (relative stereo) | 14 | 14 | 13 | 15 | 12 | 10 | 16 | 12 | 14 | 10 | – | 250 (≈ 627 µM) | 250 (≈ 627 µM) | 250 (≈ 627 µM) | 250 (≈ 627 µM) | 500 (≈ 1250 µM) | – | – | – | inactive | MIC (Proteus vulgaris [15]): 250 µg/mL (≈ 627 µM); MIC (Shigella flexneri [16]): 250 µg/mL (≈ 627 µM); MIC (Klebsiella pneumoniae [17]): 125 µg/mL (≈ 314 µM); MIC [18]: 250 µg/mL (≈ 627 µM) |
| N#CC1=C(N)C2(C(=O)c3ccccc3C2=O)[C@@H](c2ccc(Cl)cc2)[C@@H]2CCCC=C12 (relative stereo) | 8 | 9 | 13 | – | 13 | 10 | – | – | 8 | – | – | – | – | – | – | – | inactive | – | inactive | inactive | inhibition (Micrococcus luteus [4]): inactive; inhibition (Klebsiella pneumoniae [7]): inactive |
| N#CC1=C(N)C2(C(=O)c3ccccc3C2=O)[C@@H](c2ccc(Br)cc2)[C@@H]2CCCC=C12 (relative stereo) | – | 14 | 13 | – | – | 12 | 10 | – | – | 10 | – | – | – | – | – | – | inactive | inactive | – | inactive | inhibition [1]: inactive; inhibition (Micrococcus luteus [4]): inactive; inhibition (Klebsiella aerogenes [5]): inactive |
| Cc1ccc([C@H]2[C@@H]3CCCC=C3C(C#N)=C(N)C23C(=O)CCCC3=O)cc1 (relative stereo) | – | – | – | – | – | – | 10 | 9 | – | – | – | – | – | – | – | – | – | inactive | inactive | inactive | inhibition [1]: inactive; inhibition (Staphylococcus aureus [2]): inactive; inhibition (Staphylococcus aureus [3]): inactive; inhibition (Micrococcus luteus [4]): inactive; inhibition (Klebsiella aerogenes [5]): inactive; inhibition (Salmonella typhimurium [6]): inactive |
